According to ChEMBL document CHEMBL1131319, “(3R,4S)-3-[4-(4-fluorophenyl)-4-hydroxypiperidin-1-yl]chroman-4,7-diol: a conformationally restricted analogue of the NR2B subtype-selective NMDA antagonist (1S,2S)-1-(4-hydroxyphenyl)-2-(4-hydroxy-4-phenylpiperidino)- 1-propanol” (J Med Chem, 1998):
The source made the active and inactive calls. No cut-off for these calls is given here.

How the values were obtained:
[1] = Displacement of racemic [3H]CP-101606 from rat forebrain membrane N-methyl-D-aspartate glutamate receptor 2B
Rattus norvegicus [2] = species: Rattus norvegicus; test: Compound was tested for neuroprotection against NMDA-Induced toxicity in cultured rat hippocampal neurons.; type: functional
[3] = Compound was evaluated for blockade of CSD as rats protected/ rats tested after a iv dose of 2 mg/kg followed by an infusion of 2 mg/kgh; 2/2; type: functional, organism-based
[4] = Compound was evaluated for blockade of CSD as rats protected/ rats tested after a iv dose of 0.2 mg/kg followed by an infusion of 0.2 mg/kg/h; 0/2; type: functional, organism-based
Rattus norvegicus [5] = test: Compound was evaluated for blockade of CSD in rats; rat protected /tested(mg/kg iv bolus+mg/kgh iv infusion) = 0/2 (0.2+0.2); type: functional, organism-based
Rattus norvegicus [6] = test: Compound was evaluated for blockade of CSD in rats; rat protected /tested(mg/kg iv bolus+mg/kgh iv infusion) = 2/3 (0.6+0.6); type: functional, organism-based
[7] = Compound was evaluated for blockade of CSD as rats protected/ rats tested after a iv dose of 0.6 mg/kg followed by an infusion of 0.6 mg/kgh; 2/3; type: functional, organism-based
[8] = target: T1, Glutamate receptor ionotropic, NMDA 2B (Rattus norvegicus, UniProt Q00960); test: Ability to displace of racemic […] of [3H]CP-101606 binding to N-methyl-D-aspartate glutamate receptor 2B in rat forebrain membranes.; type: cell membranes, Membrane
[9] = target: T1, Glutamate receptor ionotropic, NMDA 2B; test: Compound was evaluated for its blocking effect against N-methyl-D-aspartate glutamate receptor 2B; design: species or system xenopus oocytes
Rattus norvegicus [10] = test: Compound was evaluated in vivo for blockade of haloperidol induced catalepsy in rat when administered subcutaneously; type: functional; conditions: sc
Procedure, shortened: (§1)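 Rats given haloperidol were scored for catalepsy as remaining perched on an elevated bar. Test drug was given peripherally beforehand. ED50 in mg/kg ± SEM.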

Mus musculus [11] = test: Compound was evaluated in vivo for blockade of NMDA-stimulated fos induction in mouse when administered intravenously.; type: functional; conditions: iv
Rattus norvegicus [12] = test: Compound was evaluated in vivo for blockade of haloperidol induced catalepsy in rat when administered perorally; type: functional; conditions: po; procedure, shortened: as §1
Rattus norvegicus [13] = test: Compound was evaluated in vivo for blockade of haloperidol induced catalepsy in rat when administered perorally.; type: functional; conditions: po; procedure, shortened: as §1
Mus musculus [14] = test: Compound was evaluated in vivo for blockade of NMDA-stimulated fos induction in mouse; type: functional
Rattus norvegicus [15] = species: Rattus norvegicus; test: Compound was tested for neuroprotection against NMDA-Induced toxicity in cultured hippocampal neurons.; type: functional
Procedure, shortened: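 Neuron loss was induced by NMDA or glutamate in primary rat hippocampal neuron cultures, and inhibition of that loss was measured.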

T1 sequence (Q00960 whole entry): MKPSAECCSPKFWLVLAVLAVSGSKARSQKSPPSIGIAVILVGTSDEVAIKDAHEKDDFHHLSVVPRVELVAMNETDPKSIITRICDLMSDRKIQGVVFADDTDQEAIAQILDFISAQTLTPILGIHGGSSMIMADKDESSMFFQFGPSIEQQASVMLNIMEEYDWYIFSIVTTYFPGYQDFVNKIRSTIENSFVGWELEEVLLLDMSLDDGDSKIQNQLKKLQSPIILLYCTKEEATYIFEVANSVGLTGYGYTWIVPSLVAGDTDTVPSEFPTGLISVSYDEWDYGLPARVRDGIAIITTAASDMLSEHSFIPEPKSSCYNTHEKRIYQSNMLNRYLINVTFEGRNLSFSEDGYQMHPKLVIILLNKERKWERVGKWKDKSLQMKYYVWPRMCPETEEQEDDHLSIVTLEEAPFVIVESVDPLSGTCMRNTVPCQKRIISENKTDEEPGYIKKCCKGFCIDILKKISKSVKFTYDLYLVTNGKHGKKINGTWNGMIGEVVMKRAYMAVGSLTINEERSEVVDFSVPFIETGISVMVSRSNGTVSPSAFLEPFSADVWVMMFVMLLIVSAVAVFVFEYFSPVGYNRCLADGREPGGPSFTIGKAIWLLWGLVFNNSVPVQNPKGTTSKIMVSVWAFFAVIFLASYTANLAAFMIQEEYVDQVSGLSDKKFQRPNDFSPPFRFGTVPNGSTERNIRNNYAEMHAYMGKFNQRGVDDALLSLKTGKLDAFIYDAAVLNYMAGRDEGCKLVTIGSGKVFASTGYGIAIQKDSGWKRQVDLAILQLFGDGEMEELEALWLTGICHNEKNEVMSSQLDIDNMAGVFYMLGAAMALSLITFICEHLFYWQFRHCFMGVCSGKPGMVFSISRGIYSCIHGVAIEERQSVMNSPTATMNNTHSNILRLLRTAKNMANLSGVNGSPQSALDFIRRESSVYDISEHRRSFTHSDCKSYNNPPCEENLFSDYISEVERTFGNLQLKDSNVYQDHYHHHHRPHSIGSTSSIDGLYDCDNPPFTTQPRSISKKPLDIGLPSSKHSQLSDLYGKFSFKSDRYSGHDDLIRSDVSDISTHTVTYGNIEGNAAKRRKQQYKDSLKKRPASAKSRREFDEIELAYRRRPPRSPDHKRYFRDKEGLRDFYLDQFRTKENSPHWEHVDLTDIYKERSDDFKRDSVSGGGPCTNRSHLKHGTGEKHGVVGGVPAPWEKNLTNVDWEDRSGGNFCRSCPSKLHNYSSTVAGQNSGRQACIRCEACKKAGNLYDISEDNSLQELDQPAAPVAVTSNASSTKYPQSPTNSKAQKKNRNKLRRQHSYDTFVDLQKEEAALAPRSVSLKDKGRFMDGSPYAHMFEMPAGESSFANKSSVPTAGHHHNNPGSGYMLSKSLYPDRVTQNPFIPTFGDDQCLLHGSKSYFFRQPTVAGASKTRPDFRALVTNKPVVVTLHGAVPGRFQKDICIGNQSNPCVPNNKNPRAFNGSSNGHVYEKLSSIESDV

| Structure (SMILES) | IC50 [1] [nM] | IC50 (Rattus norvegicus [2]; Rattus norvegicus) [nM] | other results |
| --- | --- | --- | --- |
| Oc1cc2c(cc1F)[C@H](O)[C@H](N1CCC(O)(c3ccc(F)cc3)CC1)CO2 | 17 | 23 |  |
| Oc1ccc2c(c1)OC[C@@H](N1CCC(O)(c3ccc(F)cc3)CC1)[C@H]2O (stereo in doubt; 12a) [listing 1 of 2 here] |  |  | Ratio [3]: Active; Ratio [4]: inactive; Blockade effect (Rattus norvegicus [5]): inactive; Blockade effect (Rattus norvegicus [6]): Partially active; Ratio [7]: Partially active |
| Oc1ccc2c(c1)OC[C@@H](N1CCC(O)(c3ccc(F)cc3)CC1)C2 |  |  | IC50 [8]: 300 nM |
| Oc1ccc2c(c1)OC[C@@H](N1CCC(c3ccccc3)CC1)[C@H]2O |  | 25 |  |
| Oc1ccc2c(c1)OC[C@@H](N1CCC(O)(c3ccccc3)CC1)[C@@H]2O |  | 383 |  |
| Oc1ccc2c(c1)OC[C@@H](N1CCC(O)(c3ccc(C(F)(F)F)cc3)CC1)[C@H]2O | 20 |  |  |
| Oc1ccc2c(c1)OC1C[C@]1(N1CCC(O)(c3ccc(F)cc3)CC1)[C@H]2O (stereo not given in full) |  | 1000 |  |
| Oc1ccc2c(c1)OC[C@@H](N1CCC(O)(c3ccc(F)cc3)CC1)[C@H]2O (stereo in doubt; 10a) | 28 | 5 |  |
| Oc1ccc2c(c1)OC[C@@H](N1CCC(O)(c3ccccc3)CC1)[C@H]2O (stereo in doubt; 3a) | 54 |  | IC50 (Rattus norvegicus [2]): 129 nM |
| Oc1ccc2c(c1)OC[C@@H](N1CCC(O)(CCc3ccccc3)CC1)[C@H]2O |  | 20 |  |
| Oc1ccc2c(c1)OC[C@@H](N1CCC(O)(c3ccc(F)cc3)CC1)[C@H]2O (stereo in doubt; 12a) [listing 2 of 2 here] | 18 |  | IC50 [9]: 206 nM; ED50 (Rattus norvegicus [10]): 0.3 mg/kg; ED50 (Mus musculus [11]): 4 mg/kg; ED50 (Rattus norvegicus [12]): 1.2 mg/kg; IC50 (Rattus norvegicus [2]): 4 nM |
| Oc1ccc2c(c1)OC[C@H](N1CCC(O)(c3ccc(F)cc3)CC1)[C@@H]2O | 35 | 11 | ED50 (Rattus norvegicus [10]): 1.1 mg/kg; ED50 (Rattus norvegicus [13]): 6.8 mg/kg |
| Oc1ccc2c(c1)OC[C@@H](N1CCC(O)(Cc3ccccc3)CC1)[C@H]2O |  | 533 |  |
| Oc1ccc2c(c1)OC[C@@H](N1CCC(O)(c3ccccc3)CC1)[C@H]2O (stereo in doubt; 5a) | 31 |  | IC50 (Rattus norvegicus [2]): 9 nM |
| Oc1ccc2c(c1)OC[C@@H](N1CCC(Cc3ccccc3)CC1)[C@H]2O | 130 | 160 |  |
| CO[C@H]1c2ccc(O)cc2OC[C@H]1N1CCC(O)(c2ccc(F)cc2)CC1 | > 300 |  |  |
| COc1ccc2c(c1)OC[C@@H](N1CCC(O)(c3ccc(F)cc3)CC1)[C@H]2O | > 300 |  |  |
| C[C@@H]([C@@H](O)c1ccc(O)cc1)N1CCC(O)(c2ccccc2)CC1 [TRAXOPRODIL] | 27 |  | ED50 (Mus musculus [14]): 1 mg/kg; ED50 (Rattus norvegicus [10]): 0.4 mg/kg; IC50 (Rattus norvegicus [15]): 11 nM |
| Oc1ccc2c(c1)OC[C@H](N1CCC(O)(c3ccccc3)CC1)[C@@H]2O | 107 | 108 |  |
